Results as given in ChEMBL document CHEMBL2331102 (Bioorg Med Chem, 2013).
pIC50: −log10 of the molar value. ≈ marks a conversion by molar mass, not a printed value.

Experiments:
[1] = test system: L6; test: Cytotoxicity against rat L6 cells after 72 hrs by Alamar Blue assay; format: cell-based; conditions: L6, 72 h
In short: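 Counter-screen for cytotoxicity in uninfected L6 rat skeletal muscle myoblasts, with IC50 recorded in µM.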

[2] = test system: Trypanosoma cruzi; test: Antitrypanosomal activity against Trypanosoma cruzi Tulahuen TcVI extracellular trypomastigotes forms transfected with beta-galactosidase gene infected in rat L6 cells assessed as inhibition of parasite growth after 4 days; format: functional, organism-based; conditions: L6, 96 h
In short: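 L6 rat skeletal myoblasts were infected with extracellular trypomastigotes of β-galactosidase-transfected T. cruzi Tulahuen TcVI. After 48 h to establish infection, compound was added and incubation continued 4 days, exposing trypomastigote and intracellular amastigote forms.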

[3] = Selectivity index, ratio of IC50 for rat L6 cells to IC50 for Trypanosoma cruzi Tulahuen TcVI extracellular trypomastigotes forms; format: toxicity, cell-based; conditions: read-out: Ratio IC50
In short: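 Ratio of the L6 myoblast cytotoxicity IC50 to the IC50 against β-galactosidase-expressing T. cruzi Tulahuen TcVI.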

[4] = target: CYP3A4/5 (Homo sapiens, UniProt P08684+P20815); test: Inhibition of CYP3A4/5 in human liver microsomes assessed as reduction in testosterone-beta-hydroxylation; format: ADME, Microsome; conditions: probe testosterone
In short: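 CYP3A4 inhibition measured as inhibition of testosterone β-hydroxylation, reported as IC50 (µM).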

[5] = Kinetic solubility of the compound at pH 6.5 phosphate buffer by nephelometric analysis; format: physicochemical; conditions: read-out: Kinetic_solubility
In short: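 Kinetic solubility in phosphate buffer at pH 6.5, determined by nephelometry and reported in µg/mL.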

Structure (SMILES) | pIC50 [1] | pIC50 [2] | selectivity ratio [3] | pIC50 [4] | solubility kinetic [5] [µg/mL]
CC(C)(C)C(=O)N1CCN(C(c2ccc(C#N)cc2)c2cccnc2)CC1 (centres undefined) | < 4.00 | 6.60 | > 100 |  | 
O=C(NC1CC1)N1CCN(C(c2ccc(C(F)(F)F)cc2)c2cccnc2)CC1 (centres undefined) | < 4.00 | < 6.00 | > 100 |  | 
CC(C)c1ccc(S(=O)(=O)N2CCN(C(c3ccc(Cl)cc3)c3cccnc3)CC2)cc1 (centres undefined) |  | 7.92 | > 100 |  | 
CS(=O)(=O)N1CCN(C(c2ccc(Cl)cc2)c2cccnc2)CC1 (centres undefined) | < 4.00 | 6.96 | > 100 | 5.44 | 12.5 (≈ 34.2 µM)
CC(C)S(=O)(=O)N1CCN(C(c2ccc(Cl)cc2)c2cccnc2)CC1 (centres undefined) | < 4.00 | 7.55 | > 100 | 6.09 | 12.5 (≈ 31.7 µM)
O=C(Nc1ccc(Cl)cc1)N1CCN(C(c2ccc(Cl)cc2)c2cncnc2)CC1 (centres undefined) |  | 7.66 | > 100 |  | 
CN(C)C(=O)N1CCN(C(c2ccc(Cl)cc2)c2cccnc2)CC1 (centres undefined) | < 4.00 | 6.92 | > 100 |  | 
CC(C)(C)C(=O)N1CCN(C(c2ccc(C(F)(F)F)cc2)c2cccnc2)CC1 (centres undefined) |  | 7.52 | > 100 | 5.64 | 12.5 (≈ 30.8 µM)
Clc1ccc(C(c2cccnc2)N2CCN(c3ccccc3)CC2)cc1 (centres undefined) |  | 7.47 | > 100 |  | 
O=C(Nc1ccccc1)N1CCN(C(c2cccnc2)c2ccc(Cl)cc2F)CC1 (centres undefined) |  | 8.22 | > 100 |  | 
CC(C)c1ccc(NC(=O)N2CCN(C(c3cncnc3)c3ccc(Cl)cc3F)CC2)cc1 (centres undefined) |  | 8.15 | > 100 |  | 
CS(=O)(=O)N1CCN(C(c2cncnc2)c2ccc(C(F)(F)F)cc2F)CC1 (centres undefined) | < 4.00 | 7.60 | > 100 | 5.25 | 25 (≈ 59.7 µM)
Fc1cc(Cl)ccc1C(c1cccnc1)N1CCN(c2ccccc2)CC1 (centres undefined) |  | 7.74 | > 100 |  | 
O=S(=O)(c1ccccc1)N1CCN(C(c2ccc(Cl)cc2)c2cccnc2)CC1 (centres undefined) |  | 8.05 | > 100 | 5.72 | < 1.6
CC(C)(C)C(=O)N1CCN(C(c2cncnc2)c2ccc(Cl)cc2F)CC1 (centres undefined) | < 4.00 | 7.09 | > 100 | 5.15 | 25 (≈ 64 µM)
CS(=O)(=O)N1CCN(C(c2cccnc2)c2ccc(C(F)(F)F)cc2F)CC1 (centres undefined) |  | 7.55 | > 100 | 6.00 | 25 (≈ 59.9 µM)
CS(=O)(=O)N1CCN(C(c2ccc(C(F)(F)F)cc2)c2cncnc2)CC1 (centres undefined) | < 4.00 | 6.11 | > 100 |  | 
COc1ccccc1N1CCN(C(c2ccc(C(F)(F)F)cc2)c2cnccn2)CC1 (centres undefined) |  | 6.62 | > 100 | 4.60 | 3.1 (≈ 7.24 µM)
O=C(Oc1ccccc1)N1CCN(C(c2ccc(Cl)cc2)c2cccnc2)CC1 (centres undefined) |  | 8.10 | > 100 |  | 
CC(C)(C)OC(=O)N1CCN(C(c2cccnc2)c2ccc(Cl)cc2F)CC1 (centres undefined) |  | 7.70 | > 100 | 5.72 | 3.1 (≈ 7.64 µM)
CC(C)(C)C(=O)N1CCN(C(c2cccnc2)c2ccc(Cl)cc2F)CC1 (centres undefined) |  | 7.72 | > 100 | 6.00 | 12.5 (≈ 32.1 µM)
O=C(Oc1ccccc1)N1CCN(C(c2cccnc2)c2ccc(Cl)cc2F)CC1 (centres undefined) |  | 8.30 | > 100 |  | 
CC(C)Oc1ccc(C(c2cccnc2)N2CCN(C(=O)C(C)C)CC2)cc1 (centres undefined) | < 4.00 | 7.46 | > 100 |  | 
O=C(Nc1ccccc1)N1CCN(C(c2ccc(Cl)cc2)c2cccnc2)CC1 (centres undefined) |  | 8.05 | > 100 |  | 
N#Cc1ccc(C(c2cccnc2)N2CCN(C(=O)NC3CC3)CC2)cc1 (centres undefined) | < 4.00 | < 6.00 | > 100 |  | 

Structure (SMILES) | pIC50 [1] | pIC50 [2] | selectivity ratio [3] | pIC50 [4] | solubility kinetic [5] [µg/mL]
CC(C)(C)OC(=O)N1CCN(C(c2cncnc2)c2ccc(Cl)cc2F)CC1 (centres undefined) |  | 7.62 | > 100 | 5.54 | 12.5 (≈ 30.7 µM)
N#Cc1ccc(C(c2cccnc2)N2CCN(C(=O)C3CC3)CC2)cc1 (centres undefined) | < 4.00 | 6.55 | > 100 |  | 
N#Cc1ccc(C(c2cccnc2)N2CCN(c3nccs3)CC2)cc1 (centres undefined) | < 4.00 | 7.30 | > 100 |  | 
COc1ccccc1N1CCN(C(c2cncnc2)c2ccc(Cl)cc2F)CC1 (centres undefined) |  | 7.19 | > 100 |  | 
Fc1cc(Cl)ccc1C(c1cncnc1)N1CCN(c2ccccc2)CC1 (centres undefined) |  | 7.11 | > 100 |  | 
CS(=O)(=O)N1CCN(C(c2ccc(Cl)cc2)c2cncnc2)CC1 (centres undefined) | < 4.00 | 6.06 | > 100 |  | 
O=C(Nc1ccc(Cl)cc1)N1CCN(C(c2cncnc2)c2ccc(Cl)cc2F)CC1 (centres undefined) |  | 8.00 | > 100 | 6.52 | 3.1 (≈ 6.73 µM)
CC(C)c1ccc(S(=O)(=O)N2CCN(C(c3cncnc3)c3ccc(Cl)cc3F)CC2)cc1 (centres undefined) | < 4.00 | 7.74 | > 100 |  | 
Cc1noc(N2CCN(C(c3cccnc3)c3ccc(C(F)(F)F)cc3F)CC2)n1 (centres undefined) |  | 7.77 | > 100 |  | 
CS(=O)(=O)N1CCN(C(c2ccc(C(F)(F)F)cc2)c2cccnc2)CC1 (centres undefined) | < 4.00 | 7.11 | > 100 |  | 
Cc1csc(C(=O)N2CCN(C(c3ccc(C#N)cc3)c3cccnc3)CC2)n1 (centres undefined) | < 4.00 | 6.29 | > 100 |  | 
CC(C)(C)OC(=O)N1CCN(C(c2ccc(C(F)(F)F)cc2)c2cccnc2)CC1 (centres undefined) |  | 7.77 | > 100 |  | 
CC(C)(C)C(=O)N1CCN(C(c2cccnc2)c2ccc(C(F)(F)F)cc2F)CC1 (centres undefined) |  | 7.62 | > 100 | 5.41 | 12.5 (≈ 29.5 µM)
COc1ccccc1N1CCN(C(c2ccc(Cl)cc2)c2cccnc2)CC1 (centres undefined) |  | 7.70 | > 100 |  | 
COc1ccccc1N1CCN(C(c2ccc(OC(C)C)cc2)c2cccnc2)CC1 (centres undefined) |  | 7.55 | > 100 |  | 
CS(=O)(=O)N1CCN(C(c2ccc(C#N)cc2)c2cccnc2)CC1 (centres undefined) | < 4.00 | 6.44 | > 100 |  | 
O=C(c1ccccc1)N1CCN(C(c2ccc(Cl)cc2)c2cccnc2)CC1 (centres undefined) |  | 7.17 | > 100 |  | 
Fc1cc(Cl)ccc1C(c1cccnc1)N1CCN(c2ncccn2)CC1 (centres undefined) |  | 7.59 | > 100 |  | 
O=S(=O)(C1CCCCC1)N1CCN(C(c2ccc(Cl)cc2)c2cccnc2)CC1 (centres undefined) |  | 8.00 | > 100 |  | 
O=C(C1CCCCC1)N1CCN(C(c2cccnc2)c2ccc(Cl)cc2F)CC1 (centres undefined) |  | 7.55 | > 100 | 5.41 | 6.3 (≈ 15.1 µM)
O=C(C1CC1)N1CCN(C(c2cncnc2)c2ccc(Cl)cc2F)CC1 (centres undefined) | < 4.00 | 6.77 | > 100 |  | 
O=S(=O)(c1ccc(Cl)cc1)N1CCN(C(c2ccc(Cl)cc2)c2cccnc2)CC1 (centres undefined) |  | 7.62 | > 100 |  | 
O=C(Cn1ccnc1[N+](=O)[O-])NCc1ccccc1 [BENZNIDAZOLE] | < 4.00 | 5.94 |  |  | 
O=C(c1ccccc1)N1CCN(C(c2cccnc2)c2ccc(Cl)cc2F)CC1 (centres undefined) |  | 7.15 | > 100 |  | 
